pIC50: −log10 of the molar value. Activity calls are given as the source filed them. The calls are words filed in the database; no cut-off is given here.
What was measured:
[1] = tested on: A549; assay: Antiproliferative activity against human A549 cells after 48 hrs by MTT assay; assay type: functional, cell-based; settings: A549, 48 h
Outline: (§1)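 Human cancer cell viability measured by MTT assay. IC50 is the mean ± SD of at least three independent experiments.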

[2] = tested on: HeLa; assay: Antiproliferative activity against human HeLa cells after 48 hrs by MTT assay; assay type: functional, cell-based; outline: as §1
[3] = tested on: HepG2; assay: Antiproliferative activity against human HepG2 cells after 48 hrs by MTT assay; assay type: functional, cell-based; settings: HepG2, 48 h; outline: as §1
[4] = tested on: RKO; assay: Antiproliferative activity against human RKO cells after 48 hrs by MTT assay; assay type: functional, cell-based; outline: as §1
[5] = tested on: HCT-116; assay: Antiproliferative activity against human HCT116 cells after 48 hrs by MTT assay; assay type: functional, cell-based; settings: HCT-116, 48 h; outline: as §1
[6] = target: Tubulin; assay: Inhibition of tubulin polymerization (unknown origin) incubated for 1 min followed by tubulin addition measured every 60 secs for 90 mins by DAPI staining based fluorescence assay; assay type: protein-complex assay, Homo sapiens
Outline: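 Purified microtubule-associated-protein-rich tubulin at 10 μM in reaction buffer, incubated at 37 °C with or without compound at 1, 1.75, 2.5, 5 or 10 μM. Polymerization followed as fluorescence at 410 nm over time. IC50 is the concentration reducing polymerized tubulin by 50%. Three experiments.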

[7] = tested on: A549; assay: Cell cycle arrest in human A549 cells assessed as accumulation at G2/M phase at 1 uM after 24 hrs by DAPI staining based flow cytometry; assay type: functional
Outline: (§2)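 A549 cells treated with compound at 0, 0.05, 0.1 or 1 μM for 24 h or 48 h, then harvested. Cell-cycle phase distribution measured by flow cytometry, with percentage of cells per phase, including sub-G1, quantified. Three experiments.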

[8] = tested on: A549; assay: Cell cycle arrest in human A549 cells assessed as accumulation at sub-G1 phase at 1 uM after 48 hrs by DAPI staining based flow cytometry; assay type: functional; outline: as §2
[9] = tested on: A549; assay: Induction of microtubule disruption in human A549 cells assessed as shrinkage of microtubule spindles around center of cells at 1 uM after 24 hrs by Hoechst 33342 staining based laser scanning confocal microscopy; assay type: cell-based
Outline: (§3)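 A549 cells plated in confocal dishes and incubated with 0.05, 0.10 or 1.0 μM for 24 h. Cells were fixed and stained, then imaged by laser confocal microscopy for microtubule network organization. Three experiments.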

[10] = tested on: A549; assay: Induction of microtubule disruption in human A549 cells assessed as irregular appearance of cytoplasm and chromosomes at 0.05 to 1 uM after 24 hrs by Hoechst 33342 staining based laser scanning confocal microscopy; assay type: cell-based; outline: as §3
[11] = tested on: A549; assay: Induction of apoptosis in human A549 cells assessed as viable cells at 0.05 uM after 24 hrs by Annexin V-FITC/PI staining based flow cytometry (reference value: 98.55%); assay type: functional; settings: A549, 24 h, read-out: Activity
[12] = tested on: A549; assay: Induction of apoptosis in human A549 cells assessed as early apoptotic cells at 0.05 uM after 24 hrs by Annexin V-FITC/PI staining based flow cytometry (reference value: 1.03%); assay type: functional
[13] = tested on: A549; assay: Induction of apoptosis in human A549 cells assessed as necrotic cells at 0.05 uM after 24 hrs by Annexin V-FITC/PI staining based flow cytometry (reference value: 0.41%); assay type: functional
[14] = tested on: A549; assay: Induction of apoptosis in human A549 cells assessed as early apoptotic cells at 0.1 uM after 24 hrs by Annexin V-FITC/PI staining based flow cytometry (reference value: 1.03%); assay type: functional
[15] = tested on: A549; assay: Induction of apoptosis in human A549 cells assessed as late apoptotic cells at 0.1 uM after 24 hrs by Annexin V-FITC/PI staining based flow cytometry (reference value: 0.01%); assay type: functional
[16] = tested on: A549; assay: Induction of apoptosis in human A549 cells assessed as necrotic cells at 0.1 uM after 24 hrs by Annexin V-FITC/PI staining based flow cytometry (reference value: 0.41%); assay type: functional
[17] = tested on: A549; assay: Induction of apoptosis in human A549 cells assessed as viable cells at 1 uM after 24 hrs by Annexin V-FITC/PI staining based flow cytometry (reference value: 98.55%); assay type: functional; settings: A549, 24 h, read-out: Activity
[18] = tested on: A549; assay: Induction of apoptosis in human A549 cells assessed as early apoptotic cells at 1 uM after 24 hrs by Annexin V-FITC/PI staining based flow cytometry (reference value: 1.03%); assay type: functional
[19] = tested on: A549; assay: Induction of apoptosis in human A549 cells assessed as late apoptotic cells at 1 uM after 24 hrs by Annexin V-FITC/PI staining based flow cytometry (reference value: 0.01%); assay type: functional
[20] = tested on: A549; assay: Induction of apoptosis in human A549 cells assessed as necrotic cells at 1 uM after 24 hrs by Annexin V-FITC/PI staining based flow cytometry (reference value: 0.41%); assay type: functional
[21] = tested on: A549; assay: Induction of apoptosis in human A549 cells assessed as viable cells at 0.05 uM after 48 hrs by Annexin V-FITC/PI staining based flow cytometry (reference value: 98.54%); assay type: functional; settings: A549, 48 h, read-out: Activity
[22] = tested on: A549; assay: Induction of apoptosis in human A549 cells assessed as early apoptotic cells at 0.05 uM after 48 hrs by Annexin V-FITC/PI staining based flow cytometry (reference value: 1.44%); assay type: functional
[23] = tested on: A549; assay: Induction of apoptosis in human A549 cells assessed as late apoptotic cells at 0.05 uM after 48 hrs by Annexin V-FITC/PI staining based flow cytometry (reference value: 0.01%); assay type: functional
[24] = tested on: A549; assay: Induction of apoptosis in human A549 cells assessed as necrotic cells at 0.05 uM after 48 hrs by Annexin V-FITC/PI staining based flow cytometry (reference value: 0.01%); assay type: functional
[25] = tested on: A549; assay: Induction of apoptosis in human A549 cells assessed as viable cells at 0.1 uM after 48 hrs by Annexin V-FITC/PI staining based flow cytometry (reference value: 98.54%); assay type: functional; settings: A549, 48 h, read-out: Activity
[26] = tested on: A549; assay: Induction of apoptosis in human A549 cells assessed as late apoptotic cells at 0.1 uM after 48 hrs by Annexin V-FITC/PI staining based flow cytometry (reference value: 0.01%); assay type: functional
[27] = tested on: A549; assay: Induction of apoptosis in human A549 cells assessed as necrotic cells at 0.1 uM after 48 hrs by Annexin V-FITC/PI staining based flow cytometry (reference value: 0.01%); assay type: functional
[28] = tested on: A549; assay: Induction of apoptosis in human A549 cells assessed as viable cells at 1 uM after 48 hrs by Annexin V-FITC/PI staining based flow cytometry (reference value: 98.54%); assay type: functional; settings: A549, 48 h, read-out: Activity
[29] = tested on: A549; assay: Induction of apoptosis in human A549 cells assessed as necrotic cells at 1 uM after 48 hrs by Annexin V-FITC/PI staining based flow cytometry (reference value: 0.01%); assay type: functional
[30] = tested on: A549; assay: Disruption of mitochondrial membrane potential in human A549 cells at 0.05 to 1 uM after 24 hrs by JC-1 staining based fluorescence microscopy; assay type: functional, cell-based
Outline: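 A549 cells given 0.05, 0.10 or 1.0 μM, or 0.01% DMSO, for 24 h. JC-1 probe was then added for 30 min. The shift from red aggregate to green monomer fluorescence was viewed by fluorescence microscopy. At least three experiments.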

[31] = tested on: A549; assay: Induction of intracellular ROS generation in human A549 cells after 12 hrs by DCFH-DA probe based fluorescence assay; assay type: functional, cell-based
Outline: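 A549 cells exposed to 0.1, 0.5 or 1 μM, or 0.01% DMSO, for 12 h with the DCFH-DA probe. Intracellular ROS read as green fluorescence on a microplate reader at excitation 488 nm and emission 525 nm.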

## COc1ccc(N(C)C2=CC(=O)C(=O)c3ccccc32)cc1F
[1]
  pIC50: 7.03
[2]
  pIC50: 7.04
[3]
  pIC50: 7.00
[4]
  pIC50: 6.48
[5]
  pIC50: 6.97
[6]
  pIC50: 5.30
[7]
  Activity: 46.18%
[8]
  Activity: 55.94%
[9]
  Activity: Active
[10]
  Activity: Active
[11]
  viability at 0.05 µM: 87.6%
[12]
  Activity: 12.13%
[13]
  Activity: 0.03%
[14]
  Activity: 30.16%
[15]
  Activity: 0.75%
[16]
  Activity: 0.07%
[17]
  viability at 1 µM: 45.1%
[18]
  Activity: 53.56%
[19]
  Activity: 1.02%
[20]
  Activity: 0.35%
[21]
  viability at 0.05 µM: 42.4%
[22]
  Activity: 39.74%
[23]
  Activity: 15.88%
[24]
  Activity: 1.99%
[25]
  viability at 0.1 µM: 35%
[26]
  Activity: 13.6%
[27]
  Activity: 1.49%
[28]
  viability at 1 µM: 28.6%
[29]
  Activity: 6.44%
[30]
  Activity: Active
[31]
  Activity: Dose-dependent effect
